Activity calls are given as the source filed them. The calls are words filed in the database; no cut-off is given here.
Legend:
[1] = system: Protein cereblon/Androgen receptor (Homo sapiens), P10275+Q96SW2 [T878A]; experiment: Protac activity at CRBN/AR T878A mutant in human LNCaP cells assessed as reduction in AR protein level at 100 nM after 3 hrs in presence of thalidomide by Western blot analysis
[2] = target: T1, Protein cereblon/Androgen receptor (Homo sapiens, UniProt P10275+Q96SW2); experiment: Protac activity at CRBN/AR in human VCaP cells assessed as reduction in AR protein level at 100 nM after 3 hrs in presence of N-((1r,4r)-4-((3-chloro-4-cyanophenyl)(methyl)amino)cyclohexyl)-4-(4-methylpiperazin-1-yl)benzamide by Western blot analysis
T1 sequence (P10275 whole entry, looked up): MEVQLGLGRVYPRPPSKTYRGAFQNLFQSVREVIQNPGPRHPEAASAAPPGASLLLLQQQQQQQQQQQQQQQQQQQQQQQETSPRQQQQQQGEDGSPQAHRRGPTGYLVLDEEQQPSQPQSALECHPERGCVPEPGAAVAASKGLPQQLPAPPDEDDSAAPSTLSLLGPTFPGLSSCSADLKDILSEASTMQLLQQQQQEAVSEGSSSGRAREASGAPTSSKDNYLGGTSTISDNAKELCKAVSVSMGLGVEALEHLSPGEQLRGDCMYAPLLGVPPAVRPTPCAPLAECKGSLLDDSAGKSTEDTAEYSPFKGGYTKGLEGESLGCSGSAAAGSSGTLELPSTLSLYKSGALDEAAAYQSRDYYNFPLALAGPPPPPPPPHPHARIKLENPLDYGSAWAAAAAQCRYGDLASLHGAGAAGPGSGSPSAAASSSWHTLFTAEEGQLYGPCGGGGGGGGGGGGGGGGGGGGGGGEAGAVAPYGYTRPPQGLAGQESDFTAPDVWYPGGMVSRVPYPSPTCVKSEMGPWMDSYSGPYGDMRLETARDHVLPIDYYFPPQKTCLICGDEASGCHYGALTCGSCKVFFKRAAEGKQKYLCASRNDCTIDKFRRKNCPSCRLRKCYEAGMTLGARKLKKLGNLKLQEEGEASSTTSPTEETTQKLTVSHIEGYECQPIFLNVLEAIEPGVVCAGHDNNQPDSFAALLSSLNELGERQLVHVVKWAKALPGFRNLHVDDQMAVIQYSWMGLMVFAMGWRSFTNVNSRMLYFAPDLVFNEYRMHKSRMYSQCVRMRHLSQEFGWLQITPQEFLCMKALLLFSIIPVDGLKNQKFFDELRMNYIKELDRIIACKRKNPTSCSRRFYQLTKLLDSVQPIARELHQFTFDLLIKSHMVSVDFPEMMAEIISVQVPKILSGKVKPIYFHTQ
T1 sequence (Q96SW2 whole entry, looked up): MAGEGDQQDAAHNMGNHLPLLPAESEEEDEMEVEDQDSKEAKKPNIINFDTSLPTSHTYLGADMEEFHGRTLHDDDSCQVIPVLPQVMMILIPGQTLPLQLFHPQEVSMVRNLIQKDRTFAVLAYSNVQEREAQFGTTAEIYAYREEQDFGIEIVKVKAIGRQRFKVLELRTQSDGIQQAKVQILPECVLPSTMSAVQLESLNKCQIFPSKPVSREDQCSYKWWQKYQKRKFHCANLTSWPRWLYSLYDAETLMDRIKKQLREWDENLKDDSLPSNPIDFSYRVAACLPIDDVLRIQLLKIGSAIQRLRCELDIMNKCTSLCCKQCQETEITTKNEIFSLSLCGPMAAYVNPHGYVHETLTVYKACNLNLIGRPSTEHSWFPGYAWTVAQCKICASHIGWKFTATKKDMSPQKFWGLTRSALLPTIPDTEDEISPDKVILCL

[3] = Drug distribution in liver of CB17:SCID mouse xenografted with human VCaP cells at 20 mg/kg, po measured at 6 hrs by LCMS analysis; format: ADME, organism-based; settings: read-out: Drug uptake
Outline: (§1)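 Tumor-bearing male CB17 SCID mice (VCaP xenografts) given one 20 mg/kg oral dose in 100% PEG200, three mice per time point; plasma, tumor, liver, kidney, prostate and heart taken at 1, 6 and 24 h; tissues homogenised in water/acetonitrile, protein precipitated with cold acetonitrile, drug quantified by LC–MS/MS; ratios are tissue over plasma level.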

[4] = target: Voltage-gated inwardly rectifying potassium channel KCNH2 (Homo sapiens, UniProt Q12809); experiment: Inhibition of human ERG up to 30 uM
Sequence of Voltage-gated inwardly rectifying potassium channel KCNH2 (Q12809 whole entry): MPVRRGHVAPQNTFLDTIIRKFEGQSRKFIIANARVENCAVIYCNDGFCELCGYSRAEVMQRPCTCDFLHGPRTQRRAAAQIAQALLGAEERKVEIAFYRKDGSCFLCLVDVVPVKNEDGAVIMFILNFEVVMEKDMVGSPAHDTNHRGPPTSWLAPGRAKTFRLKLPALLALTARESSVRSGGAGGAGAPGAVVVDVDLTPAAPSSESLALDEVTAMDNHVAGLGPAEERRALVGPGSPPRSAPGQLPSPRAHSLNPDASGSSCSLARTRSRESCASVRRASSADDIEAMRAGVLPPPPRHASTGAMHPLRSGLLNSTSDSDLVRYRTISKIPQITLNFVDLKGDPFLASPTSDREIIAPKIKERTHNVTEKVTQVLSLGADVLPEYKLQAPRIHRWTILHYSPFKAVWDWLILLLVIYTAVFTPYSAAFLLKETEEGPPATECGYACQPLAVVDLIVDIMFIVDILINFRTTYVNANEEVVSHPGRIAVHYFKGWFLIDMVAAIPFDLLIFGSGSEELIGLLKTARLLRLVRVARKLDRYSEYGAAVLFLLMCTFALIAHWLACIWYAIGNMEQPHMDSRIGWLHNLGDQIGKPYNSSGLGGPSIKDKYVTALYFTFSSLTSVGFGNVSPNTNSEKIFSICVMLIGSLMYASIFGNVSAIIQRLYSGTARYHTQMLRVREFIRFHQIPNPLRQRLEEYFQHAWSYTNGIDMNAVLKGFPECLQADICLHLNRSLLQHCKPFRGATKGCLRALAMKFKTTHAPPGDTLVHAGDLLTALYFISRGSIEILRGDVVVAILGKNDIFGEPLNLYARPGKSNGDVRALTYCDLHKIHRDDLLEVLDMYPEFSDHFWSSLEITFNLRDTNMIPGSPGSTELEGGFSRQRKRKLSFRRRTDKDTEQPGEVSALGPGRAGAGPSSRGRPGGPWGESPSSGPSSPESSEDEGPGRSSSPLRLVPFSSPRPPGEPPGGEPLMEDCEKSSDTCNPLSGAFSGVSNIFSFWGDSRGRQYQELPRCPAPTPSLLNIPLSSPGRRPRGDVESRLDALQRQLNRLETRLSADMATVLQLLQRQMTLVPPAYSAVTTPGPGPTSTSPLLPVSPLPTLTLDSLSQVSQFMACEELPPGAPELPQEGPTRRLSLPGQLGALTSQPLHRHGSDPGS
Outline: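 hERG potassium channel stably expressed in HEK 293 cells; current recorded by manual patch clamp at 0.3, 1, 3, 10 and 30 μM, in duplicate, for concentration–response.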

VCaP [5] = experiment: Antitumor activity against human VCaP cells xenografted in CB17:SCID mouse assessed as reduction in AR protein level in tumor at 10 mg/kg, po for 3 days measured at 3 hrs by Western blot analysis; format: functional; settings: 72 h, time 3 day
Outline: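 Male CB17 SCID mice bearing subcutaneous VCaP tumors (5 × 10^6 cells in Matrigel); dosed by oral gavage in 100% PEG200 at 10 mg/kg daily for 3 days; tumors harvested 3, 6 and 24 h post-dose, lysed in RIPA, Western blot for AR with GAPDH loading control, bands quantified by densitometry relative to loading control.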

[6] = Drug distribution in prostate gland of CB17:SCID mouse xenografted with human VCaP cells at 20 mg/kg, po measured at 6 hrs by LCMS analysis; format: ADME, organism-based; settings: read-out: Drug uptake
Outline: as §1

[7] = target: T1, Protein cereblon/Androgen receptor; experiment: Protac activity at CRBN/AR in human VCaP cells assessed as maximal AR degradation at 0.1 nM after 24 hrs by Western blot analysis relative to control; format: cell-based
Outline: (§2)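 Western blot of AR after 24 h exposure to a concentration series in ATCC-derived cells, all with 10% FBS at 37 °C and 5% CO2: LNCaP and 22Rv1 in RPMI1640, VCaP in DMEM with Glutamax, MDA-PCa-2b in F-12K. Lysis in RIPA with protease and phosphatase inhibitors, then 4–12% SDS-PAGE and PVDF transfer. Band minus background is normalised to GAPDH.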

[8] = Drug distribution in kidney of CB17:SCID mouse xenografted with human VCaP cells at 20 mg/kg, po measured at 1 hrs by LCMS analysis; format: ADME, organism-based; settings: read-out: Drug uptake
Outline: as §1

[9] = Drug distribution in CB17:SCID mouse xenografted with human VCaP cells assessed as kidney to plasma ratio at 20 mg/kg, po measured at 24 hrs by LCMS analysis; format: ADME, organism-based
Outline: as §1

VCaP [10] = experiment: Antitumor activity against human VCaP cells xenografted in CB17:SCID mouse assessed as tumor growth inhibition at 10 mg/kg, po treated for 37 days relative to control; format: functional; settings: 888 h, time 37 day, read-out: TGI
[11] = target: T1, Protein cereblon/Androgen receptor; experiment: Protac activity at CRBN/AR in human 22Rv1 cells assessed as reduction in AR protein level at 30 nM after 24 hrs by Western blot analysis relative to control; format: cell-based
Outline: as §2

[12] = target: Protein cereblon/Androgen receptor (Homo sapiens, UniProt P10275+Q96SW2, T878A); settings: lncap
Sequence of Protein cereblon/Androgen receptor (Homo sapiens, UniProt P10275+Q96SW2, T878A) (P10275 whole entry T878A, stated change not applied): as the sequence (P10275 whole entry, looked up) above, with T878A counted along it
Sequence of Protein cereblon/Androgen receptor (Homo sapiens, UniProt P10275+Q96SW2, T878A) (Q96SW2 whole entry, stated change not applied): as the sequence (Q96SW2 whole entry, looked up) above

[13] = Drug distribution in liver of CB17:SCID mouse xenografted with human VCaP cells at 20 mg/kg, po measured at 24 hrs by LCMS analysis; format: ADME, organism-based; settings: read-out: Drug uptake
Outline: as §1

Structure (SMILES): CN(c1ccc(C#N)c(Cl)c1)[C@H]1CC[C@H](NC(=O)c2ccc(N3CCN(C4CN(c5ccc6c(c5)C(=O)N(C5CCC(=O)NC5=O)C6=O)C4)CC3)cc2)CC1 (stereo partly drawn)
- Activity [1]: inactive
- Activity [2]: inactive
- concentration at 6 h [3]: 3510 ng/g
- inhibition (INH) [4]: Not Active
- inhibition in vivo at 10 mg/kg (VCaP [5]): 78%
- concentration at 6 h [6]: 76 ng/g
- Emax [7]: > 95%
- concentration at 1 h [8]: 437 ng/g
- Kp at 24 h [9]: 1.7
- inhibition in vivo at 10 mg/kg (VCaP [10]): 54.9%
- inhibition [11]: 80%
- DC50 [12]: 0.1 nM
- concentration at 24 h [13]: 6870 ng/g

Source: ChEMBL document CHEMBL4842372, “Discovery of ARD-2585 as an Exceptionally Potent and Orally Active PROTAC Degrader of Androgen Receptor for the Treatment of Advanced Prostate Cancer” (J Med Chem, 2021)
